# Measured values reported in ChEMBL document CHEMBL3526002, “Tissue distribution and identification of radioactivity components at elimination phase after oral administration of [¹⁴C]CS-1036, an α-amylase inhibitor, to rats” (Drug Metab Dispos, 2013).
# How the values were obtained:
# Set-up in all cases: dose 5 mg/kg, dosed compound name [14C]CS-1036, route oral
# Conditions in all cases: in vivo
# Zone of skin = assay: Drug uptake in albino F344/DuCrlCrlj rat skin at 5 mg/kg, po after 24 hrs by liquid scintillation counting; format: ADME, organism-based
# [1] = Drug uptake in albino F344/DuCrlCrlj rat trachea at 5 mg/kg, po after 24 hrs by liquid scintillation counting; format: ADME, organism-based
# [2] = Drug uptake in albino F344/DuCrlCrlj rat bone marrow at 5 mg/kg, po after 336 hrs by liquid scintillation counting; format: ADME, organism-based
# Thymus [3] = assay: Drug uptake in albino F344/DuCrlCrlj rat thymus at 5 mg/kg, po after 1 hr by liquid scintillation counting; format: ADME, organism-based
# Adrenal gland = assay: Drug uptake in albino F344/DuCrlCrlj rat adrenal gland at 5 mg/kg, po after 4 hrs by liquid scintillation counting; format: ADME, organism-based
# Stomach = assay: Drug uptake in albino F344/DuCrlCrlj rat stomach assessed as ng equivalent of CS-1036 at 5 mg/kg, po after 168 hrs by liquid scintillation counting; format: ADME, organism-based
# Small intestine = assay: Drug uptake in albino F344/DuCrlCrlj rat small intestine at 5 mg/kg, po after 24 hrs by liquid scintillation counting; format: ADME, organism-based
# Large intestine [4] = assay: Drug uptake in albino F344/DuCrlCrlj rat large intestine assessed as ng equivalent of CS-1036 at 5 mg/kg, po after 72 hrs by liquid scintillation counting; format: ADME, organism-based
# [5] = Drug uptake in albino F344/DuCrlCrlj rat urinary bladder assessed as ng equivalent of CS-1036 at 5 mg/kg, po after 24 hrs by liquid scintillation counting; format: ADME, organism-based
# [6] = Drug uptake in albino F344/DuCrlCrlj rat testis at 5 mg/kg, po after 168 hrs by liquid scintillation counting; format: ADME, organism-based
# Cerebellum [7] = assay: Drug uptake in albino F344/DuCrlCrlj rat cerebellum at 5 mg/kg, po after 336 hrs by liquid scintillation counting; format: ADME, organism-based
# Spleen = assay: Drug uptake in albino F344/DuCrlCrlj rat spleen assessed as ng equivalent of CS-1036 at 5 mg/kg, po after 72 hrs by liquid scintillation counting; format: ADME, organism-based
# Cerebellum [8] = assay: Drug uptake in albino F344/DuCrlCrlj rat cerebellum assessed as ng equivalent of CS-1036 at 5 mg/kg, po after 24 hrs by liquid scintillation counting; format: ADME, organism-based
# Liver = assay: Drug uptake in albino F344/DuCrlCrlj rat liver at 5 mg/kg, po after 1 hr by liquid scintillation counting; format: ADME, organism-based
# Harderian gland [9] = assay: Drug uptake in albino F344/DuCrlCrlj rat harderian gland assessed as ng equivalent of CS-1036 at 5 mg/kg, po after 72 hrs by liquid scintillation counting; format: ADME, organism-based
# Thymus [10] = assay: Drug uptake in albino F344/DuCrlCrlj rat thymus assessed as ng equivalent of CS-1036 at 5 mg/kg, po after 72 hrs by liquid scintillation counting; format: ADME, organism-based
# [11] = Drug uptake in albino F344/DuCrlCrlj rat eyeball assessed as ng equivalent of CS-1036 at 5 mg/kg, po after 72 hrs by liquid scintillation counting; format: ADME, organism-based
# Lung = assay: Drug uptake in albino F344/DuCrlCrlj rat lung assessed as ng equivalent of CS-1036 at 5 mg/kg, po after 8 hrs by liquid scintillation counting; format: ADME, organism-based
# [12] = Drug uptake in albino F344/DuCrlCrlj rat bone marrow assessed as ng equivalent of CS-1036 at 5 mg/kg, po after 4 hrs by liquid scintillation counting; format: ADME, organism-based
# [13] = Drug uptake in albino F344/DuCrlCrlj rat thyroid gland at 5 mg/kg, po after 336 hrs by liquid scintillation counting; format: ADME, organism-based
# Harderian gland [14] = assay: Drug uptake in albino F344/DuCrlCrlj rat harderian gland assessed as ng equivalent of CS-1036 at 5 mg/kg, po after 4 hrs by liquid scintillation counting; format: ADME, organism-based
# [15] = Drug uptake in albino F344/DuCrlCrlj rat brown fat assessed as ng equivalent of CS-1036 at 5 mg/kg, po after 72 hrs by liquid scintillation counting; format: ADME, organism-based, Brown adipose tissue
# Heart = assay: Drug uptake in albino F344/DuCrlCrlj rat heart at 5 mg/kg, po after 72 hrs by liquid scintillation counting; format: ADME, organism-based
# Large intestine [16] = assay: Drug uptake in albino F344/DuCrlCrlj rat large intestine assessed as ng equivalent of CS-1036 at 5 mg/kg, po after 168 hrs by liquid scintillation counting; format: ADME, organism-based
# Pancreas [17] = assay: Drug uptake in albino F344/DuCrlCrlj rat pancreas at 5 mg/kg, po after 336 hrs by liquid scintillation counting; format: ADME, organism-based
# Aorta = assay: Drug uptake in albino F344/DuCrlCrlj rat aorta assessed as ng equivalent of CS-1036 at 5 mg/kg, po after 168 hrs by liquid scintillation counting; format: ADME, organism-based
# Cerebrum = assay: Drug uptake in albino F344/DuCrlCrlj rat cerebrum assessed as ng equivalent of CS-1036 at 5 mg/kg, po after 72 hrs by liquid scintillation counting; format: ADME, organism-based
# Procedure, shortened: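 Single oral [14C]CS-1036 at 5 mg/kg was given to male rats (159–167 g; n = 3). Cerebrum was collected after aortic bleeding at 1, 4, 8, 24, 72, 168 or 336 h, weighed, and homogenized in 2 volumes of saline. A 0.5 ml aliquot was solubilized in Soluene-350 and counted by LSC with external-standard correction. Results are in ng equivalent/g tissue from specific activity and sample weight.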
# [18] = Drug uptake in albino F344/DuCrlCrlj rat testis at 5 mg/kg, po after 336 hrs by liquid scintillation counting; format: ADME, organism-based
# Thymus [19] = assay: Drug uptake in albino F344/DuCrlCrlj rat thymus at 5 mg/kg, po after 4 hrs by liquid scintillation counting; format: ADME, organism-based
# Large intestine [20] = assay: Drug uptake in albino F344/DuCrlCrlj rat large intestine assessed as ng equivalent of CS-1036 at 5 mg/kg, po after 1 hr by liquid scintillation counting; format: ADME, organism-based
# [21] = Drug uptake in albino F344/DuCrlCrlj rat testis assessed as ng equivalent of CS-1036 at 5 mg/kg, po after 336 hrs by liquid scintillation counting; format: ADME, organism-based
# [22] = Drug uptake in albino F344/DuCrlCrlj rat fat at 5 mg/kg, po after 24 hrs by liquid scintillation counting; format: ADME, organism-based, Adipose tissue
# Procedure, shortened: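 Male F344/DuCrlCrlj rats (bought at 7 weeks, acclimatized 5–6 days; 159–167 g; n = 3 per time point) received a single oral dose of [14C]CS-1036 at 5 mg/kg. White adipose tissue was collected after abdominal aortic bleeding at 1, 4, 8, 24, 72, 168 or 336 h. Samples were counted by LSC with external-standard efficiency correction. Results were converted to ng equivalents per g from specific activity and sample weight.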
# Large intestine [23] = assay: Drug uptake in albino F344/DuCrlCrlj rat large intestine assessed as ng equivalent of CS-1036 at 5 mg/kg, po after 24 hrs by liquid scintillation counting; format: ADME, organism-based
# [24] = Drug uptake in albino F344/DuCrlCrlj rat bone marrow at 5 mg/kg, po after 24 hrs by liquid scintillation counting; format: ADME, organism-based
# Pancreas [25] = assay: Drug uptake in albino F344/DuCrlCrlj rat pancreas at 5 mg/kg, po after 1 hr by liquid scintillation counting; format: ADME, organism-based
compound,measurement,setting,value
C[C@H]1O[C@@H](O[C@H]2[C@H](O)[C@@H](O)[C@@H](O[14C@H]3[14C@H](O)[14CH2]N[14C@@H]3[14CH2]O)O[C@@H]2CO)[C@H](O)[C@@H](O)[C@@H]1O,Radiolabel recovery,Zone of skin,53.9 ngequiv/g
same,Radiolabel recovery,[1],43.2 ngequiv/g
same,Radiolabel recovery,[2],26.2 ngequiv/g
same,Radiolabel recovery,Thymus [3],23.2 ngequiv/g
same,Radiolabel recovery,Adrenal gland,33.3 ngequiv/g
same,Radiolabel recovery,Stomach,11.2 ngequiv/g
same,Radiolabel recovery,Small intestine,94.4 ngequiv/g
same,Radiolabel recovery,Large intestine [4],29.5 ngequiv/g
same,Radiolabel recovery,[5],8.6 ngequiv/g
same,Radiolabel recovery,[6],9.95 ngequiv/g
same,Radiolabel recovery,Cerebellum [7],5.41 ngequiv/g
same,Radiolabel recovery,Spleen,19.5 ngequiv/g
same,Radiolabel recovery,Cerebellum [8],2.3 ngequiv/g
same,Radiolabel recovery,Liver,346 ngequiv/g
same,Radiolabel recovery,Harderian gland [9],67 ngequiv/g
same,Radiolabel recovery,Thymus [10],6.6 ngequiv/g
same,Radiolabel recovery,[11],1.72 ngequiv/g
same,Radiolabel recovery,Lung,72.1 ngequiv/g
same,Radiolabel recovery,[12],7.9 ngequiv/g
same,Radiolabel recovery,[13],14.5 ngequiv/g
same,Radiolabel recovery,Harderian gland [14],5.1 ngequiv/g
same,Radiolabel recovery,[15],136 ngequiv/g
same,Radiolabel recovery,Heart,27.5 ngequiv/g
same,Radiolabel recovery,Large intestine [16],19 ngequiv/g
same,Radiolabel recovery,Pancreas [17],25.4 ngequiv/g
same,Radiolabel recovery,Aorta,6.8 ngequiv/g
same,Radiolabel recovery,Cerebrum,4.88 ngequiv/g
same,Radiolabel recovery,[18],6.02 ngequiv/g
same,Radiolabel recovery,Thymus [19],22 ngequiv/g
same,Radiolabel recovery,Large intestine [20],1080 ngequiv/g
same,Radiolabel recovery,[21],2.06 ngequiv/g
same,Radiolabel recovery,[22],82.9 ngequiv/g
same,Radiolabel recovery,Large intestine [23],138 ngequiv/g
same,Radiolabel recovery,[24],116 ngequiv/g
same,Radiolabel recovery,Pancreas [25],102 ngequiv/g
